Source: PubChem BioAssay
Shown are actives, neighbours in structure and some others; about 4.7% of the full set was active somewhere.
MPTP inh: permeability transition pore inhibition. 360,000 compounds, 1.4% hits. inhibition, % at 10 µM. AID 602449. isolated mouse mitochondria, Ca2+ swelling absorbance, 30 min;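 active = inhibition of 50% or more, scaled per plate between neutral and stimulator controls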;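 note: 0% = DMSO wells given calcium and 100% = 1 mM EGTA wells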
MT1-MMP act inh: blocks activation of human MT1-MMP; HT1080 RFP-PRO-GFP cells, GFP/RFP ratio fluorescence, overnight; percent of plate control window, DMSO zero; GFP/RFP ratio change, % at 20 µM; 360,000 compounds, 0.061% hits;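 active = GFP/RFP ratio change of at least 30% with cell ATP level not reduced by more than half and red fluorescence within 50% of control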
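Assay system – RFP-PRO-GFP reporter HT1080 cells · Compound dosing – single dose of 20 µM compound, 1% DMSO final · Incubation – overnight compound exposure at 37 °C · Measure – GFP/RFP fluorescence ratio · Benchmarks – DMSO wells and RFP-L50D-GFP cells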
GRIN3A LBD mod: modulators (binders) of human NR3A ligand-binding domain | NR3A LBD differential scanning fluorimetry, Tm shift; 0% = protein alone, 100% = glycine-bound protein | Tm shift relative to glycine control, % at 25 µM | 340,000 compounds, 2.5% hits;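 active = melting temperature shift of at least 10% of the positive control shift, at one fixed dose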
ADAM17 inh: ADAM17 inhibition, QFRET primary screen. P78536. recombinant ADAM17, EDANS/DABCYL FRET peptide cleavage. inhibition, % at 6.95 µM. 370,000 compounds, 0.83% hits;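 active = inhibition above the mean of compounds lying between control limits plus 3 SD, set per campaign, cut at about 8.5% in these data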;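 note: 0% = DMSO-only wells as the low control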
ADAM10 inh: ADAM10 inhibition, QFRET primary screen; O14672; recombinant ADAM10, EDANS/DABCYL FRET peptide cleavage, 3 h; 370,000 compounds, 0.62% hits; inhibition, % at 7 µM; AID 720582;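 active = inhibition above a per-campaign cutoff equal to the mean of compounds falling between control-based bounds plus 3 SD, cut at about 20% in these data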;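 note: 0% = DMSO wells while the 100% control is not disclosed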
Target sequence (O14672 214-748 limits assumed): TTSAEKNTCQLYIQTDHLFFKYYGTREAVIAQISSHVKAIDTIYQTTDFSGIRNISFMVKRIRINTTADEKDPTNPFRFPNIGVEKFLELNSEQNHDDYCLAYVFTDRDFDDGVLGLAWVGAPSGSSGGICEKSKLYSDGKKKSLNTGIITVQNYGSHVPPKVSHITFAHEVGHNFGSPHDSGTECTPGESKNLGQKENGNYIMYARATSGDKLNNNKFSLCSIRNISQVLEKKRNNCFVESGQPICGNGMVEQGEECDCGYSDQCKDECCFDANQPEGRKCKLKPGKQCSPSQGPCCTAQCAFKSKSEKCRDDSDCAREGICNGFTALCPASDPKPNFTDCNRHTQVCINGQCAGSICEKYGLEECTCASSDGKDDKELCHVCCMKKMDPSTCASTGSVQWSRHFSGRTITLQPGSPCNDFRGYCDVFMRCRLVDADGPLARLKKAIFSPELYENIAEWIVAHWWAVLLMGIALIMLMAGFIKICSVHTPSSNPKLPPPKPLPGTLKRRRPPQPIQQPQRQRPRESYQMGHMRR
SKN-1 inh: C. elegans SKN-1 inhibition; C. elegans VP596 Pgst-4::GFP/RFP ratio, acrylamide-induced, 24 h; inhibition, % at 21.8 µM; 360,000 compounds, 0.49% hits; AID 624304;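 active = interference check ratio from 0.5 to 1.5 plus GFP to RFP signal ratio inhibition reaching or exceeding a fixed threshold, cut at about 30% in these data, passing the limit was not always enough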
ADAM10 counter: inhibits human ADAM10 in ADAM17 exosite counter-screen. shares compounds with ADAM17 inh. recombinant ADAM10, EDANS/DABCYL FRET peptide cleavage, 3 h. inhibition, % at 6.95 µM. 2,900 compounds, 47% hits. AID 743256;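 active = mean inhibition over the triplicate runs exceeds the activity threshold set in the earlier primary screen, cut at about 20% in these data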;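 note: 0% = DMSO wells and 100% = marimastat wells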
ADAM17 confirm: human ADAM17 inhibition, confirmation; inhibition, % at 6.95 µM; shares compounds with ADAM17 inh; 2,900 compounds, 65% hits; recombinant ADAM17, EDANS/DABCYL QFRET peptide cleavage;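 active = mean inhibition across replicates above the hit cutoff set in the primary screen, cut at about 8.5% in these data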;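 note: 0% = DMSO wells and 100% = marimastat wells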
Starred values were filed as active, the others as inactive; / = not tested or not shown.

SMILES	MPTP inh	MT1-MMP act inh	GRIN3A LBD mod	ADAM17 inh	ADAM10 inh	SKN-1 inh	ADAM10 counter	ADAM17 confirm
CCc1ccccc1Nc1cc(C(=O)NCc2ccccn2)c2ccccc2n1	0.2	1.9	-4.3	9.0*	17.8	1.0	-2.1	8.1
COc1ccc2nc(Nc3ccc4c(c3)OCO4)sc2c1	-0.5	-0.5	16.3*	9.8*	16.6	-9.8	8.2	6.9
CCc1nc2ccc(C(=O)Nc3ccc4c(c3)OCC(=O)N4)cn2c1N(CC)Cc1cccc(Br)c1	-1.7	-7.9	/	9.1*	13.6	13.9	16.2	11.9*
O=C(O)c1cccc(NC(=O)c2cn(-c3ccccc3)nc2-c2ccncc2)c1	/	/	0.1	-1.5	7.6	/	/	/
C=CCn1c(N(C)C)nc2c1c(=O)[nH]c(=O)n2C	-0.3	1.8	0.1	9.8*	14.0	-0.9	-17.6	-4.5
CCOc1ccccc1NC(=O)COC(=O)Cc1ccc(-c2ccccc2)cc1	1.2	4.0	-1.4	5.2	10.7	3.2	/	/
CCc1nnc2c3cnn(-c4ccccc4)c3ncn12	1.2	3.9	3.6	-1.9	-1.2	14.3	/	/
CCc1cc2c(nc1CC)CCCN2S(=O)(=O)c1ccc(OC)cc1	/	/	/	10.9*	4.9	/	2.2	5.8
CC(C)(C)c1ccc(C2=CC(c3ccccc3F)n3ncnc3N2)cc1 (configuration not stated)	1.3	2.4	-0.3	-64.0	-207.3	21.2	/	/
CC(C)(C)n1nc2c(c1NC(=O)Cc1ccc(F)cc1)CSC2	-0.7	0.9	-6.1	1.8	4.0	-3.1	/	/
Cc1ccc(N2C(=O)C3C4C=CC(CNC(=S)Nc5ccc(F)cc5)(O4)C3C2=O)cc1 (configuration not stated)	0.1	5.8	-3.7	2.9	3.0	1.5	/	/
CC(C)CNS(=O)(=O)c1ccc(CCC(=O)Nc2cc(Cl)ccc2Oc2ccccc2)cc1	-1.0	-1.7	-9.8	9.7*	18.6	-16.5	39.4*	21.4*
O=C(COc1cccc2ccccc12)Nc1cc(Cl)ccc1C(=O)O	5.3	-7.0	7.9	13.0*	4.2	15.4	7.0	5.9
Cc1cccc(N(Cc2ccccc2)C(=O)Cc2ccc(S(=O)(=O)N3CCOCC3)s2)c1	0.0	-0.3	-1.6	-1.0	-2.1	21.8	/	/
O=C(COC(=O)c1ccc(S(=O)(=O)N2CCCCC2)cc1)Nc1ccccc1	-0.5	-0.6	-3.0	-1.8	-1.3	-9.4	/	/
CN(C)CCNC(=O)c1ccc2c(=O)n(Cc3ccc(Cl)cc3)c(=S)[nH]c2c1	1.6	3.7	-0.2	9.1*	16.1	6.9	-8.5	1.8
O=C(COc1ccccc1[N+](=O)[O-])Nc1cccc(Cl)c1N1CCOCC1	1.8	-2.4	3.3	0.3	6.2	11.1	/	/
Cc1cc(N/N=C/c2ccccc2Cl)nc(NCc2ccccc2)n1	7.7	-23.4	-2.2	10.7*	19.4	7.9	0.7	6.2
S=C(Nc1ccc2cn[nH]c2c1)Nc1ccccc1Cl	-1.3	0.1	3.9	-10.1	-27.2	-6.0	/	/
COc1ccc(CNS(=O)(=O)c2ccc(F)c(C(=O)Nc3ccccc3OC)c2)cc1	0.9	-1.9	0.9	-2.4	-2.3	-1.3	/	/
CN(C)CC/C=C1/c2ccccc2Sc2c(O)cc(Cl)cc21	1.2	-5.3	-23.4	-2.5	-2.7	-6.3	/	/
CC(=O)Nc1ccc(NC(=O)CSc2ncc(C(=O)Nc3ccc(F)cc3)c(=O)n2C)cc1	-0.8	1.1	1.8	-4.5	-8.5	3.9	/	/
Cn1c(Cn2c3ccccc3c3ccccc32)n[nH]c1=S	3.6	9.1	0.9	10.4*	16.8	3.2	11.6	7.2
O=C(CC[C@H]1O[C@@H](n2ccc(=O)[nH]c2=O)[C@H](O)[C@@H]1O)N1CCN(c2ccccn2)CC1	-0.1	1.1	/	-6.8	-4.2	18.0	/	/
O=C(SCC(O)C(O)CS)c1cccs1 (configuration not stated)	-1.1	-7.1	-8.3	42.6*	12.0	-4.2	30.9*	64.3*
SMILES	MPTP inh	MT1-MMP act inh	GRIN3A LBD mod	ADAM17 inh	ADAM10 inh	SKN-1 inh	ADAM10 counter	ADAM17 confirm
CCc1c(Cc2cccc(F)c2)ncn1CCc1ccccc1OC	/	/	/	-1.6	-1.6	/	/	/
CC1=C(C#N)C(=O)NC(=O)/C1=C\c1ccc(-c2ccc(C)cc2[N+](=O)[O-])o1	-0.2	-7.7	-6.3	-8.3	-18.4	5.4	/	/
Fc1ccc(-c2nnc(Cc3nnc(-c4ccc(F)cc4)o3)o2)cc1	-0.5	-8.3	-2.0	0.0	-3.2	-11.1	/	/
C/C(=C\C(=O)c1ccccc1)NNc1nc2ccccc2s1	1.6	-3.8	-1.5	1.2	-0.3	-0.2	/	/
COc1ccc(S(=O)(=O)Nc2ccc3c(c2)CC(=O)N([C@@H](C)CO)C[C@@H](C)[C@@H](CN(C)Cc2ccccc2)O3)cc1	0.0	-0.8	-1.5	11.2*	18.4	1.6	13.1	6.3
O=C(C1CCCCC1)N1CCN(S(=O)(=O)c2ccc(Br)cc2)CC1	0.3	-1.3	-1.4	-2.0	-4.5	-24.6	/	/
CCc1ccc(CCNC(=O)OCCCN2CCC3(CCC(c4ccccc4)CC3)C2=O)cc1 (configuration not stated)	/	/	/	9.4*	12.0	/	36.2*	15.4*
CN(C)S(=O)(=O)c1cccc(NC(=O)c2cccc(S(=O)(=O)N3CCc4ccccc43)c2)c1	2.7	-13.7	1.6	9.5*	12.4	6.4	40.9*	21.5*
O=C(COC(=O)c1cc(S(=O)(=O)N2CCOCC2)c(Cl)cc1Cl)Nc1ncc(C(F)(F)F)cc1Cl	0.9	-3.1	4.6	1.9	0.4	-3.3	/	/
CC1Oc2ccccc2N(CC(=O)Nc2ccc3c(c2)OCCO3)C1=O (configuration not stated)	-1.5	-1.5	-0.1	10.0*	9.9	12.1	-5.9	-0.7
CCOC(=O)[C@]12CCC=C1N(Cc1cccc3ccccc13)C(=O)[C@H](CC(=O)NCc1cccs1)C2	-2.1	-3.5	/	11.3*	12.8	13.8	20.4*	11.7*
Cc1ccc(C(C(=O)NCc2ccco2)N(CCc2ccccc2)C(=O)Cn2nnc3ccccc32)o1 (configuration not stated)	-3.6	-0.4	1.5	10.1*	6.6	-5.3	18.1	10.4*
Cc1ccc2c(c1)[C@H]1[C@H](CO2)[C@H](c2ccccc2)[C@]2(C)C(=O)N(Cc3ccc(Cl)cc3)CC(=O)N12	-1.6	-3.1	-5.7	11.6*	15.4	6.4	10.4	11.5*
